How the values were obtained:
Mus musculus [1] = assay: Hypoglycemic effect in normal ICR mouse assessed as decrease in blood glucose AUC (0 to 2 hrs) at 50 mg/kg, po administered as single dose 30 mins prior to glucose challenge by OGTT relative to control; type: functional; parameters: scale not given: the % may be the effect or the level left
How it was run: (§1)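 Ten-week-old male ICR mice, fasted 12 h, randomized n = 6 per group. Single oral dose in 0.5% CMC given 30 min before oral glucose 3 g/kg. Tail-vein blood glucose measured by test strips at −30, 0, 15, 30, 45, 60 and 120 min; AUC0-2h calculated; mean ± SEM, Student's t-test vs vehicle.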

[2] = 1-octanol-phosphate buffer distribution coefficient, log D of compound at 100 uM at pH 7.4 after 24 hrs by HPLC based shake flask method; type: physicochemical
How it was run: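 Final concentration 100 µM, diluted from 10 mM DMSO stock, in 1:1 0.01 M phosphate buffer pH 7.4 and 1-octanol. Shaken 700 rpm for 24 h, then 1 h phase separation. Octanol phase diluted ×10 before HPLC, buffer phase injected directly, each in duplicate. LogD = octanol/buffer peak area at 254 nm, corrected with two calibration points; three independent experiments.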

[3] = target: Free fatty acid receptor 1 (Homo sapiens) (UniProt O14842); assay: Agonist activity at human FFA1 receptor expressed in CHO cells assessed as intracellular calcium influx at 100 nM measured for 90 sec by Fluo-4-AM dye based FLIPR assay relative to control; type: functional, cell-based
How it was run: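 CHO cells stably expressing human FFA1 (NM_005303), 15 K cells/well, grown 12 h at 37 °C in 5% CO2, then HBSS wash. Ca2+ signal read by FLIPR for 90 s after addition. Activity = (test − vehicle)/(10 µM γ-linolenic acid − vehicle) × 100; mean of three independent experiments.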

Mus musculus [4] = assay: Hypoglycemic effect in normal ICR mouse assessed as decrease in plasma glucose level at 50 mg/kg, po administered as single dose 30 mins prior to glucose challenge by OGTT relative to control; type: functional, organism-based; settings: TDE = time-dependent effect; how it was run: as §1
Mus musculus [5] = assay: Hypoglycemic effect in fasting STZ-induced type-2 diabetic C57BL/6 mouse assessed as decrease in blood glucose AUC (0 to 2 hrs) at 50 mg/kg, po administered as single dose 30 mins prior to glucose challenge by OGTT relative to control; type: functional; parameters: scale not given: the % may be the effect or the level left
How it was run: (§2)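 Male C57BL/6 mice on high-fat diet (45% kcal fat) for 4 weeks, then STZ 80 mg/kg i.p., then high-fat diet another 4 weeks. Fasting glucose ≥11.1 mmol/L taken as diabetic. Fasted 12 h, n = 6 per group. Oral dose in 0.5% CMC 30 min before oral glucose 2 g/kg. Tail-vein glucose by test strips at −30, 0, 15, 30, 45, 60 and 120 min; AUC0-2h; mean ± SEM.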

Mus musculus [6] = assay: Hypoglycemic effect in fasting STZ-induced type-2 diabetic C57BL/6 mouse assessed as decrease in blood glucose AUC (0 to 2 hrs) at 20 mg/kg, po administered as single dose 30 mins prior to glucose challenge measured by OGTT relative to control; type: functional; parameters: scale not given: the % may be the effect or the level left; how it was run: as §2

Sequence of Free fatty acid receptor 1 (Homo sapiens) (O14842 whole entry): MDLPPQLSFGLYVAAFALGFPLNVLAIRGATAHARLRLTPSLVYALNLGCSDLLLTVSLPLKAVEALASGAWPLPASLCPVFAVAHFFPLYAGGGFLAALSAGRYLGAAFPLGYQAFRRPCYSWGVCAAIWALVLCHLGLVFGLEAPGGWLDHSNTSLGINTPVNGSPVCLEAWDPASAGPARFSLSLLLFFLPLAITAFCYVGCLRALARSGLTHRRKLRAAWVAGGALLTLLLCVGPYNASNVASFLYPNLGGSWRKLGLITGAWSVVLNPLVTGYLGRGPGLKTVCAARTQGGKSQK

`Cc1ccc(Cl)cc1-n1cc(COc2ccc3c(c2)OCC3CC(=O)O)nn1` (stereo unspecified) gave an Activity (Mus musculus [1]) of 16.8%, a logD at 24 h, 100 µM [2] of 2.08 and an Activity [3] of 33.8%. The Activity (Mus musculus [4]) was “Tde”.
For `COc1cccc(-n2cc(COc3ccc(OCC(=O)O)c(F)c3)nn2)c1`, the logD at 24 h, 100 µM [2] was 0.52, the Activity [3] was 24.4% and the Activity (Mus musculus [4]) was “Tde”.
In the case of `Cc1ccc(Cl)cc1-n1cc(COc2ccc(OCC(=O)O)c(F)c2)nn1`, the Activity (Mus musculus [1]) is reported as 21.4%, the logD at 24 h, 100 µM [2] is reported as 1.95 and the Activity [3] is reported as 36.1%. The Activity (Mus musculus [4]) was “Tde” and the Activity (Mus musculus [5]) was 14.2%.
With `Cc1cc(OCCCS(C)(=O)=O)cc(C)c1-c1cccc(COc2ccc3c(c2)OC[C@H]3CC(=O)O)c1` [FASIGLIFAM] the Activity (Mus musculus [6]) was 32.5%.
Work on `O=C(O)COc1ccc(OCc2cn(-c3ccccc3)nn2)cc1` yielded an Activity [3] of 0.64%.
In the case of `O=C(O)CC1COc2cc(OCc3cn(-c4ccccc4F)nn3)ccc21` (stereo unspecified), the Activity [3] is reported as 6.69%.
In the case of `O=C(O)CC1COc2cc(OCc3cn(-c4ccc(Cl)cc4)nn3)ccc21` (stereo unspecified), the Activity [3] is reported as 24.7% and the Activity (Mus musculus [4]) is reported as “Tde”.
Work on `Cc1ccc(-n2cc(COc3ccc(OCC(=O)O)cc3)nn2)cc1` yielded a logD at 24 h, 100 µM [2] of 0.89 and an Activity [3] of 16.4%.
`O=C(O)CC1COc2cc(OCc3cn(-c4ccccc4Cl)nn3)ccc21` (stereo unspecified) gave an Activity [3] of 9.34%.
Compound `O=C(O)COc1ccc(OCc2cn(-c3ccc(Cl)cc3)nn2)cc1` has an Activity [3] of 19.4%.
With `O=C(O)CC1COc2cc(OCc3cn(-c4c(Cl)cccc4Cl)nn3)ccc21` (stereo unspecified) the logD at 24 h, 100 µM [2] was 1.96 and the Activity [3] was 21.7%.
With `O=C(O)CC1COc2cc(OCc3cn(-c4cccc(Cl)c4)nn3)ccc21` (stereo unspecified) the logD at 24 h, 100 µM [2] was 1.09 and the Activity [3] was 22.8%.
`O=C(O)COc1ccc(OCc2cn(-c3ccc(F)cc3)nn2)cc1` gave an Activity [3] of 13.8%.
For `O=C(O)COc1ccc(OCc2cn(-c3ccc(Cl)cc3)nn2)cc1F`, the logD at 24 h, 100 µM [2] was 1.37, the Activity [3] was 26.1% and the Activity (Mus musculus [4]) was “Tde”.
For `CC(C)(C)c1ccc(-n2cc(COc3ccc(OCC(=O)O)c(F)c3)nn2)cc1`, the Activity [3] was 4.53%.
Work on `O=C(O)CC1COc2cc(OCc3cn(-c4ccc(OCc5ccccc5)cc4)nn3)ccc21` (stereo unspecified) yielded an Activity [3] of 3.67%.
With `COc1cccc(-n2cc(COc3ccc4c(c3)OCC4CC(=O)O)nn2)c1` (stereo unspecified) the Activity [3] was 19.4%.
In the case of `Cc1cccc(-n2cc(COc3ccc(OCC(=O)O)cc3)nn2)c1`, the Activity [3] is reported as 11.8%.
`O=C(O)CC1COc2cc(OCc3cn(-c4ccccc4)nn3)ccc21` (stereo unspecified) gave an Activity [3] of 0.76%.
For `CCOc1ccc(-n2cc(COc3ccc(OCC(=O)O)c(F)c3)nn2)cc1`, the Activity [3] was 7.62%.
In the case of `O=C(O)COc1ccc(OCc2cn(-c3ccc(F)cc3)nn2)cc1F`, the logD at 24 h, 100 µM [2] is reported as 0.92 and the Activity [3] is reported as 20.4%.
With `O=C(O)COc1ccc(OCc2cn(-c3cccc(Cl)c3)nn2)cc1F` the Activity [3] was 22.7%.
In the case of `O=C(O)COc1ccc(OCc2cn(-c3ccccc3)nn2)cc1F`, the logD at 24 h, 100 µM [2] is reported as -0.23 and the Activity [3] is reported as 5.83%.
In the case of `COc1ccccc1-n1cc(COc2ccc(OCC(=O)O)c(F)c2)nn1`, the Activity [3] is reported as 14.6%.
In the case of `O=C(O)COc1ccc(OCc2cn(-c3c(Cl)cccc3Cl)nn2)cc1F`, the Activity (Mus musculus [1]) is reported as 17.7%, the logD at 24 h, 100 µM [2] is reported as 2.16 and the Activity [3] is reported as 29.7%. For the same compound, the Activity (Mus musculus [4]) was “Tde”.
With `O=C(O)COc1ccc(OCc2cn(-c3ccccc3Cl)nn2)cc1F` the Activity [3] was 11.3%.
